Assay results published in ChEMBL document CHEMBL1130099, “Stabilized analogs of thymopentin. 2. 1,2- and 3,4-ketomethylene pseudopeptides” (J Med Chem, 1997).

Key:
CCRF-CEM [1] = test: Binding efficacy expressed as counts remaining after competition was subtracted from total of Thymopentin and divided by the counts reduced by authentic Thymopentin; assay type: functional, Homo sapiens
Procedure, shortened: (§1)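 CEM cells at 5×10^6 cells/0.1 mL binding buffer, given unlabeled peptide over 10^-6 to 10^-3 M plus radiolabeled thymopentin (548 000 cpm), 30 min at 25 °C. Diluted with ice-cold buffer, washed twice by centrifugation, bound counts by scintillation. Efficacy = (total thymopentin binding − counts after competition)/(reduction by authentic thymopentin); mean ± SEM over repeated trials.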

CCRF-CEM [2] = test: Ability to bound CEM cell measured as competition for displacement of radiolabeled Thymopentin from the receptor; assay type: functional, Homo sapiens; procedure, shortened: as §1
[3] = The plasma half life of compound was determined on heparin prepared by human plasma.
Mus musculus = organism: Mus musculus; test: The plasma half life of compound was determined on heparin prepared by mouse plasma; Not degraded; assay type: ADME
Procedure, shortened: (§2)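 Half-life in heparinized mouse plasma: peptide incubated for variable times, then parent decrease and degradation products resolved and quantified by HPLC absorbance.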

[4] = The plasma half life of compound was determined on heparin prepared by human plasma; Not degraded; details: in vivo
[5] = The plasma half life of compound was determined on EDTA prepared by mouse plasma.; assay type: ADME
Procedure, shortened: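 Peptide incubated in EDTA-treated mouse plasma for variable times. Loss of parent and appearance of degradation products quantified by HPLC with absorbance detection; half-life in min.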

[6] = The plasma half life of compound was determined on heparin prepared by mouse plasma.; assay type: ADME; procedure, shortened: as §2

Row | SMILES | Binding (CCRF-CEM [1]) [%] | Binding competition (CCRF-CEM [2]) [mean counts] | also measured
1 | C[C@H](CC(=O)[C@H](CC(=O)O)NC(=O)[C@H](CCCCN)NC(=O)[C@@H](N)CCCN=C(N)N)C(=O)N[C@@H](Cc1ccccc1)C(=O)O (stereo in doubt; 3e-B) | 24 | 2606 | 
2 | CC(C)[C@H](CC(=O)[C@H](CC(=O)O)NC(=O)[C@@H]1CCCN1C(=O)[C@H](N)CCCN=C(N)N)C(=O)N[C@@H](Cc1ccccc1)C(N)=O | 20 | 2692 | 
3 | CC(C)[C@H](CC(=O)[C@H](CC(=O)O)NC(=O)[C@H](CCCCN)NC(=O)[C@@H](N)CCCN=C(N)N)C(=O)N[C@@H](Cc1ccccc1)C(=O)O (stereo in doubt; 3a-B) | 103 | 1091 | 
4 | CCCC[C@H](CC(=O)[C@@H](N)CCCN=C(N)N)C(=O)N[C@@H](CC(=O)O)C(=O)N[C@H](C(=O)N[C@@H](Cc1ccccc1)C(=O)O)C(C)C (stereo in doubt; 2a-A) | 44 | 2222 | half-life [3]: 12.5 min
5 | CCCC[C@H](NC(=O)[C@@H](N)CCCN=C(N)N)C(=O)N[C@@H](CC(=O)O)C(=O)C[C@H](C(=O)N[C@@H](Cc1ccccc1)C(=O)O)C(C)C (stereo in doubt; 3b-B) | 85 | 1447 | 
6 | CCCC[C@H](CC(=O)[C@@H](N)CCCN=C(N)N)C(=O)N[C@@H](CC(=O)O)C(=O)N[C@@H](C(=O)N[C@@H](Cc1ccccc1)C(=O)O)C(C)C | 71 | 1713 | 
7 | CCCC[C@H](CC(=O)[C@@H](N)CCCN=C(N)N)C(=O)N[C@@H](CC(=O)O)C(=O)N[C@H](C(=O)N[C@@H](Cc1ccccc1)C(N)=O)C(C)C (stereo in doubt; 2b-B) | 0 | 3648 | 
8 | CCCC[C@H](NC(=O)[C@@H](N)CCCN=C(N)N)C(=O)N[C@@H](CC(=O)O)C(=O)C[C@H](C(=O)N[C@@H](Cc1ccccc1)C(=O)O)C(C)C (stereo in doubt; 3b-A) | 96 | 1232 | 
9 | CCCC[C@H](CC(=O)[C@@H](N)CCCN=C(N)N)C(=O)N[C@@H](CC(=O)O)C(=O)N[C@H](C(=O)N[C@@H](Cc1ccccc1)C(=O)O)C(C)C (stereo in doubt; 2a-C) | 20 | 2687 | 
10 | CCCC[C@H](CC(=O)[C@@H](N)CCCN=C(N)N)C(=O)N[C@@H](CC(=O)O)C(=O)N[C@H](C(=O)N[C@@H](Cc1ccccc1)C(N)=O)C(C)C (stereo in doubt; 2b-A) |  | 3627 | 
11 | CC(C)[C@H](CC(=O)[C@H](CC(=O)O)NC(=O)[C@H](CCCCN)N(C)C(=O)[C@@H](N)CCCN=C(N)N)C(=O)N[C@@H](Cc1ccccc1)C(=O)O | 13 | 2820 | T1/2 (Mus musculus): Not degraded; T1/2 [4]: Not degraded
12 | CC(C)[C@H](CC(=O)[C@H](CC(=O)O)NC(=O)[C@@H]1CCCN1C(=O)[C@H](N)CCCN=C(N)N)C(=O)N[C@@H](Cc1ccccc1)C(=O)O | 72 | 1686 | 
13 | CC(C)[C@H](CC(=O)[C@H](CC(=O)O)NC(=O)[C@H](CCCCN)NC(=O)[C@@H](N)CCCN=C(N)N)C(=O)N[C@@H](Cc1ccccc1)C(=O)O (stereo in doubt; 3a-A) | 115 | 844 | half-life [5]: 5.8 min; half-life [6]: 2.4 min; half-life [3]: 2.7 min
14 | CCCC[C@H](CC(=O)[C@@H](N)CCCN=C(N)N)C(=O)N[C@@H](CC(=O)O)C(=O)N[C@H](C(=O)N[C@@H](Cc1ccccc1)C(=O)O)C(C)C (stereo in doubt; 2a-D) | 39 | 2333 | 
15 | C[C@H](CC(=O)[C@H](CC(=O)O)NC(=O)[C@H](CCCCN)NC(=O)[C@@H](N)CCCN=C(N)N)C(=O)N[C@@H](Cc1ccccc1)C(=O)O (stereo in doubt; 3e-A) | 47 | 2172 | 
16 | CCCC[C@H](CC(=O)[C@@H](N)CCCN=C(N)N)C(=O)N[C@@H](CC(=O)O)C(=O)N[C@H](C(=O)N[C@@H](Cc1ccccc1)C(=O)O)C(C)C (stereo in doubt; 2a-B) | 47 | 2176 | 
